This is an account of results in ChEMBL document CHEMBL1127679, “6H-pyrazolo[4,5,1-de]acridin-6-ones as a novel class of antitumor agents. Synthesis and biological activity” (J Med Chem, 1994).

One assay addresses Nucleic Acid. Description: Relative affinity for DNA binding. Type of assay: nucleic-acid assay.
Assay [1] is filed under the species Mus musculus. The assay is described as follows: Compound evaluated for optimal dose per injection against murine P388 leukemia cells. Type of assay: functional. The essentials: (§1)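 Mice inoculated ip with P388 leukemia cells or the adriamycin-resistant subline P388/ADM. Drug activity expressed as T/C (%), i.e. mean survival days of the treated group over those of the control group, followed for 60 days. T/C >130% taken as significant. Optimal dose reported in mg/kg per injection.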

The species named for assay [2] is Mus musculus. Description: %T/C value measured in antitumor activity using murine P388 leukemia cells. The class given is functional. An outline of the steps: as §1
The species named for assay [3] is Mus musculus. Description: Compound evaluated for optimal dose per injection against murine sarcoma 180 cells. Type of assay: functional. The essentials: (§2)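 Sarcoma 180 cells inoculated sc in mice. Drugs tested for antitumor activity, with the optimal dose given in mg/kg per injection. Activity expressed as treated versus control (T/C) value, and T/C <50% taken as effective.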

Assay [4] is filed under the species Mus musculus. The assay is described as follows: %T/C value measured in antitumor activity using murine P388/ADM cells. Type of assay: functional. An outline of the steps:
as §1

For assay [5], the species on record is Mus musculus. The assay is described as follows: Compound evaluated for optimal dose per injection against adriamycin resistant murine cell line (P388/ADM cells). The class given is functional. An outline of the steps: as §1
The species named for assay [6] is Mus musculus. Description: %T/C value measured in antitumor activity using murine sarcoma 180 cells. The class given is functional. The essentials: as §2
Assay [7] relates to Mus musculus. Description: Compound evaluated for optimal dose (mg/kg) per injection against murine P388 leukemia cells. Type of assay: functional. The essentials:
as §1

Assay [8] is filed under the species Mus musculus. Description: %T/C value measured in antitumor activity using murine P388/ADM cells. Type of assay: functional. The essentials:
as §1

For assay [9], the species on record is Mus musculus. The assay is described as follows: %T/C value measured in antitumor activity using murine sarcoma 180 tumor cells. Type of assay: functional. The essentials:
as §2

Molecules are shown by their SMILES.

Consider `CN(C)CCNCc1nn2c3cccc(O)c3c(=O)c3c(NCCN(C)C)ccc1c32`, for which the IC50 (as a rule, the concentration that inhibits the measured activity by half) at Nucleic Acid is 160 nM.

For the molecule `NCCNCc1nn2c3ccccc3c(=O)c3c(NCCN)ccc1c32`, in the assay listed under Mus musculus [1], the Optimal dose worked out at 38 mg/kg. The molecule further had an IC50 on Nucleic Acid of 130 nM. The T/C (usually the ratio of treated to control) in the assay listed under Mus musculus [2] stood at 150%.

Turning to `NCCCNc1ccc2c(CN3CCOCC3)nn3c4cccc(O)c4c(=O)c1c23`, the Optimal dose in the assay filed under Mus musculus [3], in the assay filed under Mus musculus [5] and in the assay with Mus musculus [7] was 13 mg/kg throughout. Moreover, the T/C in the assay filed under Mus musculus [4] is 115%; in the assay listed under Mus musculus [6], 33%; in the assay listed under Mus musculus [2], over 278%. For the same molecule, the IC50 at Nucleic Acid was determined as 890 nM.

For the molecule `NCCNc1ccc2c(CNCCCCO)nn3c4cccc(O)c4c(=O)c1c23`, the values for the Optimal dose in the assay filed under Mus musculus [5] and with Mus musculus [7] were 6.3 mg/kg and 3.1 mg/kg, respectively. On Nucleic Acid, this molecule had an IC50 of 170 nM. The T/C worked out at 146% in the assay filed under Mus musculus [2] and 126% in the assay listed under Mus musculus [8].

Molecule `CN(C)CCNCc1nn2c3ccccc3c(=O)c3c(NCCN(C)C)ccc1c32` registered an IC50 at Nucleic Acid of 260 nM.

Regarding `NCCCCNc1ccc2c(CNCCO)nn3c4cccc(O)c4c(=O)c1c23`, the Optimal dose in the assay filed under Mus musculus [5] was 50 mg/kg; in the assay listed under Mus musculus [1], 25 mg/kg. This molecule registered an IC50 on Nucleic Acid of 190 nM. Moreover, the results for the T/C in the assay listed under Mus musculus [2] and in the assay filed under Mus musculus [8] were 161% and 112%, respectively.

As for `NCCNc1ccc2c(CNCCO)nn3c4cccc(O)c4c(=O)c1c23`, the Optimal dose in the assay filed under Mus musculus [3] was found to be 6.3 mg/kg; in the assay filed under Mus musculus [5], 1.6 mg/kg; in the assay filed under Mus musculus [1] it was 1.6 mg/kg. Moreover, the T/C is listed as 6% in the assay filed under Mus musculus [6], over 222% in the assay listed under Mus musculus [2] and 152% in the assay filed under Mus musculus [8]. For the same molecule, the IC50 on Nucleic Acid came out at 140 nM.

`NCCCNc1ccc2c(CNCCO)nn3c4cccc(O)c4c(=O)c1c23`: the values for the Optimal dose in the assay listed under Mus musculus [3], in the assay listed under Mus musculus [5] and in the assay filed under Mus musculus [1] were 6 mg/kg, 6.3 mg/kg and 13 mg/kg, respectively. The same molecule yielded an IC50 at Nucleic Acid of 130 nM. In addition, the T/C in the assay listed under Mus musculus [9] is 21%; in the assay filed under Mus musculus [2], over 230%; in the assay listed under Mus musculus [8] it was 156%.

Consider `CN(C)CCNc1ccc2c(CN(CCO)CCO)nn3c4cccc(O)c4c(=O)c1c23`, for which the figures for the Optimal dose in the assay listed under Mus musculus [3], in the assay listed under Mus musculus [5] and with Mus musculus [7] were 13 mg/kg, 25 mg/kg and 25 mg/kg, respectively. The T/C in the assay filed under Mus musculus [4] was 134%; in the assay filed under Mus musculus [9] it was 42%; in the assay filed under Mus musculus [2] it was over 286%. The molecule further showed an IC50 at Nucleic Acid of 420 nM.

With `O=c1c2c(O)cccc2n2nc(CNCCO)c3ccc(NCCCO)c1c32`, the Optimal dose was 50 mg/kg in the assay filed under Mus musculus [5] and 13 mg/kg with Mus musculus [7]. Also, on Nucleic Acid, the IC50 stood at 1050 nM. In addition, the T/C in the assay filed under Mus musculus [2] turned out to be 152%; in the assay filed under Mus musculus [8], 123%.

On Nucleic Acid, `COc1cccc2c1c(=O)c1c(NCCN(C)C)ccc3c(CNCCN(C)C)nn2c31` returned an IC50 of 160 nM.

In the case of `CN(C)CCNc1ccc2c(CNCCO)nn3c4cccc(O)c4c(=O)c1c23`, the Optimal dose worked out at 3.1 mg/kg in the assay listed under Mus musculus [3], 3.1 mg/kg in the assay listed under Mus musculus [5] and 6.3 mg/kg in the assay listed under Mus musculus [1]. At Nucleic Acid, this molecule yielded an IC50 of 180 nM. The T/C is recorded as 9% in the assay filed under Mus musculus [9], over 261% in the assay filed under Mus musculus [2] and 144% in the assay listed under Mus musculus [8].

With `NCCNCc1nn2c3cccc(O)c3c(=O)c3c(NCCN)ccc1c32`, the Optimal dose was 25 mg/kg in the assay listed under Mus musculus [3], 13 mg/kg in the assay filed under Mus musculus [5] and 13 mg/kg in the assay filed under Mus musculus [1]. For the same molecule, at Nucleic Acid, the IC50 was determined as 170 nM. Further, the values for the T/C in the assay filed under Mus musculus [9], in the assay filed under Mus musculus [2] and in the assay filed under Mus musculus [8] were 12%, over 254% and 138%, respectively.

In the case of `NCCNc1ccc2c(CNCCCO)nn3c4cccc(O)c4c(=O)c1c23`, the Optimal dose in the assay filed under Mus musculus [5] and with Mus musculus [7] was 3.1 mg/kg throughout. This molecule returned an IC50 on Nucleic Acid of 140 nM. The T/C in the assay listed under Mus musculus [2] is over 181%; in the assay listed under Mus musculus [8], 146%.

As for `CCNCc1nn2c3cccc(O)c3c(=O)c3c(NCCN(C)C)ccc1c32`, the Optimal dose in the assay listed under Mus musculus [5] and in the assay filed under Mus musculus [1] was 3.1 mg/kg each time. On Nucleic Acid, this molecule showed an IC50 of 110 nM. Also, the T/C is 196% in the assay filed under Mus musculus [2] and 126% in the assay listed under Mus musculus [8].

As to `O=c1c2c(O)cccc2n2nc(CNCCO)c3ccc(NCCNCCO)c1c32`, the Optimal dose in the assay filed under Mus musculus [3] amounted to 12 mg/kg; in the assay filed under Mus musculus [5] it was 6.3 mg/kg; with Mus musculus [7], 3.1 mg/kg. Further, on Nucleic Acid, the 50% inhibitory concentration (IC50) was found to be 140 nM. In addition, the T/C is given as 5% in the assay listed under Mus musculus [9], over 208% in the assay filed under Mus musculus [2] and 145% in the assay listed under Mus musculus [8].

At Nucleic Acid, `COc1cccc2c1c(=O)c1c(NCCN)ccc3c(CNCCN)nn2c31` had a 50% inhibitory concentration (IC50) of 180 nM. The same molecule displayed an Optimal dose in the assay with Mus musculus [7] of 25 mg/kg. In the assay filed under Mus musculus [2], this molecule gave a T/C of 139%.

Regarding `COc1cccc2c1C(=O)c1c(O)c3c(c(O)c1C2=O)C[C@@](O)(C(=O)CO)C[C@@H]3O[C@H]1C[C@H](N)[C@H](O)[C@H](C)O1` [DOXORUBICIN], the Optimal dose in the assay listed under Mus musculus [3], in the assay listed under Mus musculus [5] and with Mus musculus [7] was 7.5 mg/kg in each case. In addition, the figures for the T/C in the assay listed under Mus musculus [4], in the assay listed under Mus musculus [6] and in the assay filed under Mus musculus [2] were 116%, 31% and over 254%, respectively.
